This is an account of results in ChEMBL document CHEMBL1155362, “Synthesis, characterization and derivatization of some novel types of mono- and bis-imidazolidineiminothiones and imidazolidineiminodithiones with antitumor, antiviral, antibacterial and antifungal activities--part I” (Eur J Med Chem, 2009).

In brackets after ≈: the same amount, converted by molar mass.

The subject of experiment [1] is Candida albicans. The experiment is described as follows: Antifungal activity against Candida albicans IMRU 3669 at 5 mg/ml by agar disk diffusion assay. The class given is functional. The settings on record: Candida albicans, IMRU 3669; read-out: DIZ. An outline of the steps:
(§1)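 Fungi maintained on Czapek's Dox agar; agar well diffusion with 1 cm wells and […] of each concentration (1, 2.5, 5 mg/mL) in DMF; inhibition zone diameter measured.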
A general note: In agar diffusion tests the substance spreads into inoculated agar from a disc or well.

Experiment [2] concerns Bacillus subtilis. The experiment is described as follows: Antibacterial activity against Bacillus subtilis NCIB 3610 at 1 mg/ml by agar disk diffusion assay. The format is functional. The settings on record: Bacillus subtilis, NCIB 3610; read-out: DIZ.
In experiment [3] the test system is Candida albicans. The experiment is described as follows: Antifungal activity against Candida albicans IMRU 3669 at 2.5 mg/ml by agar disk diffusion assay. The settings on record: read-out: DIZ. The class given is functional. The method, boiled down:
as §1

The nature of experiment [4]: Antitumor activity against mouse EAC cells assessed as inhibition of cell viability at 100 ug/ml after 2 hrs by trypan blue exclusion assay. Particulars: Ehrlich; call rule not given here. The format is functional. An outline of the steps: (§2)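 EAC cells aspirated from ascitic fluid of inoculated mice and diluted in saline; 0.1 mL cell suspension, 0.8 mL RPMI 1640 and 0.1 mL compound (25, 50 or 100) incubated 2 h at 37 °C; non-viable cells counted by trypan blue exclusion; % non-viable = dead/total × 100.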

Experiment [5] deals with Bacillus subtilis. The experiment is described as follows: Antibacterial activity against Bacillus subtilis NCIB 3610 at 2.5 mg/ml by agar disk diffusion assay. The class given is functional. Particulars: Bacillus subtilis, NCIB 3610; read-out: DIZ.
Another experiment deals with HepG2. Put plainly: Cytotoxicity against human HepG2 cells assessed as surviving fraction after 48 hrs by SRB assay. The class given is functional, cell-based. The settings on record: Homo sapiens, HepG2, 48 h; read-out: IC50. An outline of the steps:
(§3)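 Cells seeded at 10⁴ cells/well and left 24 h to attach, then exposed to […] in triplicate wells per dose. Incubation 48 h, 37 °C, 5% CO₂. Cells fixed and stained with sulforhodamine B, excess dye removed with acetic acid, bound dye taken up in Tris EDTA and read on an ELISA reader. Surviving fraction plotted against concentration.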

Experiment [6] deals with Bacillus subtilis. The experiment is described as follows: Antibacterial activity against Bacillus subtilis NCIB 3610 at 5 mg/ml by agar disk diffusion assay. The settings on record: Bacillus subtilis, NCIB 3610; read-out: DIZ. The class given is functional.
Experiment [7] relates to Pseudomonas aeruginosa. The experiment is described as follows: Antibacterial activity against Pseudomonas aeruginosa NCIB 9016 at 2.5 mg/ml by agar disk diffusion assay. The class given is functional. Particulars: Pseudomonas aeruginosa, NCIB 9016; read-out: DIZ.
The nature of experiment [8]: Antitumor activity against mouse EAC cells assessed as inhibition of cell viability at 50 ug/ml after 2 hrs by trypan blue exclusion assay. The format is functional. Particulars: Ehrlich. The method, boiled down:
as §2

In the next experiment the test system is MCF7. Put plainly: Cytotoxicity against human MCF7 cells assessed as surviving fraction after 48 hrs by SRB assay. The format is functional, cell-based. The method, boiled down:
as §3

The subject of the next experiment is HCT-116. The experiment is described as follows: Cytotoxicity against human HCT116 cells assessed as surviving fraction after 48 hrs by SRB assay. The class given is functional, cell-based. An outline of the steps:
as §3

The test system of experiment [9] is Aspergillus niger. Put plainly: Antifungal activity against Aspergillus niger Ferm-BAM C-21 at 5 mg/ml by agar disk diffusion assay. The class given is functional. Particulars: read-out: DIZ. An outline of the steps: as §1
Experiment [10] in a line: Antitumor activity against mouse EAC cells assessed as inhibition of cell viability at 25 ug/ml after 2 hrs by trypan blue exclusion assay. The format is functional. The settings on record: Ehrlich. An outline of the steps: as §2
Experiment [11] has as its system Pseudomonas aeruginosa. Put plainly: Antibacterial activity against Pseudomonas aeruginosa NCIB 9016 at 5 mg/ml by agar disk diffusion assay. The class given is functional. Particulars: Pseudomonas aeruginosa, NCIB 9016; read-out: DIZ.
Another experiment relates to U-251. The experiment is described as follows: Cytotoxicity against human U251 cells assessed as surviving fraction after 48 hrs by SRB assay. The format is functional, cell-based. The method, boiled down: as §3
(The SRB assay estimates cell density from bound dye.)

The subject of experiment [12] is Candida albicans. The experiment is described as follows: Antifungal activity against Candida albicans IMRU 3669 at 1 mg/ml by agar disk diffusion assay. The format is functional. The settings on record: read-out: DIZ. The method, boiled down:
as §1

The subject of another experiment is HeLa. Put plainly: Cytotoxicity against human HeLa cells assessed as surviving fraction after 48 hrs by SRB assay. The format is functional, cell-based. An outline of the steps:
as §3

For experiment [13], the system named is Pseudomonas aeruginosa. The experiment is described as follows: Antibacterial activity against Pseudomonas aeruginosa NCIB 9016 at 1 mg/ml by agar disk diffusion assay. The format is functional. Particulars: Pseudomonas aeruginosa, NCIB 9016; read-out: DIZ.
Experiment [14] relates to Aspergillus niger. Put plainly: Antifungal activity against Aspergillus niger Ferm-BAM C-21 by macrotube dilution assay. The format is functional. An outline of the steps: (§4)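 Macrotube twofold dilution per NCCLS/CLSI guidelines for fungi; 2 mg compound in 2.0 mL DMF, serially diluted across 14 tubes of Czapek's Dox medium, with a control tube; inoculum added to halve the concentration; 30 °C for 72 h; MIC is the lowest concentration without visible growth.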

Experiment [15] deals with Bacillus subtilis. The experiment is described as follows: Antimicrobial activity against Bacillus subtilis NCTC 1040 by macrotube dilution assay. The format is functional.
A further experiment relates to Salmonella typhi. The experiment is described as follows: Antimicrobial activity against Salmonella typhi NCIMB 9331 by macrotube dilution assay. The class given is functional, Salmonella enterica subsp. enterica serovar Typhi. Particulars: Salmonella enterica.
A further experiment relates to Staphylococcus aureus. Put plainly: Antimicrobial activity against Staphylococcus aureus NCTC 7447 by macrotube dilution assay. The format is functional.
Experiment [16] relates to Candida albicans. The experiment is described as follows: Antifungal activity against Candida albicans IMRU 3669 by macrotube dilution assay. The class given is functional. The method, boiled down:
as §4

The test system of another experiment is Klebsiella pneumoniae. Put plainly: Antimicrobial activity against Klebsiella pneumoniae NCIMB 9111 by macrotube dilution assay. The class given is functional.
Experiment [17] has as its system Aspergillus niger. Put plainly: Antifungal activity against Aspergillus niger Ferm-BAM C-21 at 2.5 mg/ml by agar disk diffusion assay. The format is functional. The settings on record: read-out: DIZ. The method, boiled down:
as §1

The mark [18] stands for this setting: Homo sapiens, HeLa, 48 h, read-out: IC50.

`CCOc1ccc(N2C(=O)N(c3c(CC)cc(Cc4cc(CC)c(N5C(=N)C(=S)N(c6ccc(OCC)cc6)C5=O)c(CC)c4)cc3CC)C(=N)C2=S)cc1`: the zone of inhibition at 5000 µg/mL in the experiment on Candida albicans [1] turned out to be 15 mm; in the experiment on Bacillus subtilis [6], 15 mm; in the experiment on Aspergillus niger [9], 13 mm; in the experiment with Pseudomonas aeruginosa [11], 15 mm. Also, the zone of inhibition at 1000 µg/mL in the experiment on Bacillus subtilis [2] worked out at 13 mm; in the experiment on Candida albicans [12], 12 mm. Moreover, the zone of inhibition at 2500 µg/mL in the experiment on Candida albicans [3] came out at 14 mm; in the experiment with Bacillus subtilis [5], 14 mm; with Pseudomonas aeruginosa [7] it was 13 mm. Besides, the inhibition (in general, how much of the control response was suppressed) at 100 µg/mL in [4] came to 90%. Also, the IC50 (in general, the midpoint of a concentration-inhibition curve) came to 5.44 µg/mL (≈ 7.02 µM) in the experiment with HepG2; 2.15 µg/mL (≈ 2.77 µM) in the experiment with MCF7 (Homo sapiens, MCF7, 48 h, read-out: IC50); 4.36 µg/mL (≈ 5.63 µM) with HCT-116 (Homo sapiens, HCT-116, 48 h, read-out: IC50); 1.01 µg/mL (≈ 1.3 µM) with U-251 (Homo sapiens, U-251, 48 h, read-out: IC50); 2.42 µg/mL (≈ 3.12 µM) in the experiment on HeLa (setting [18]). Moreover, the inhibition at 50 µg/mL in [8] is 80%. Besides, in experiment [10], the inhibition at 25 µg/mL came out at 60%.

`N=C1C(=S)N(c2ccc(Cl)cc2)C(=O)N1c1cccc2ccccc12`: the zone of inhibition at 5000 µg/mL with Candida albicans [1] came to 14 mm; in the experiment on Bacillus subtilis [6], 19 mm; with Aspergillus niger [9] it was 12 mm; with Pseudomonas aeruginosa [11] it was 18 mm. Besides, the zone of inhibition at 1000 µg/mL with Bacillus subtilis [2] was 17 mm; in the experiment on Pseudomonas aeruginosa [13], 15 mm. Besides, the values for the zone of inhibition at 2500 µg/mL in the experiment on Candida albicans [3], with Bacillus subtilis [5] and in the experiment with Pseudomonas aeruginosa [7] were 12 mm, 18 mm and 16 mm, respectively.

For the compound `O=C1N(c2ccc(Cl)cc2)CC(=S)N1c1ccc(Cl)c(Cl)c1`, the figures for the zone of inhibition at 5000 µg/mL in the experiment with Candida albicans [1], in the experiment with Bacillus subtilis [6] and in the experiment with Pseudomonas aeruginosa [11] were 32 mm, 20 mm and 37 mm, respectively. Further, the zone of inhibition at 1000 µg/mL in the experiment with Bacillus subtilis [2] is 19 mm; in the experiment on Pseudomonas aeruginosa [13] it was 29 mm; in the experiment on Candida albicans [12], 25 mm. The minimal inhibitory concentration (MIC) – broadly, the lowest concentration found to suppress growth – against Aspergillus niger [14] was 31.3 µg/mL (≈ 84.2 µM); with Bacillus subtilis [15], 1.95 µg/mL (≈ 5.25 µM); against Salmonella typhi, 0.49 µg/mL (≈ 1.32 µM); in the experiment with Staphylococcus aureus it was 15.6 µg/mL (≈ 42 µM); against Candida albicans [16], 0.97 µg/mL (≈ 2.61 µM); against Klebsiella pneumoniae it was 3.9 µg/mL (≈ 10.5 µM). Also, the zone of inhibition at 2500 µg/mL in the experiment with Bacillus subtilis [5] is 20 mm; in the experiment with Pseudomonas aeruginosa [7], 32 mm.

As for `N#CC(=S)Nc1ccc(Cl)c(Cl)c1`, the zone of inhibition at 5000 µg/mL in the experiment on Pseudomonas aeruginosa [11] came out at 19 mm.

With `NNc1nnc2c(n1)n(-c1ccc(Cl)cc1)c(=O)n2-c1ccc(Cl)cc1`, the inhibition at 100 µg/mL in [4] came to 100%. Moreover, the half-inhibitory concentration (IC50) is 1.54 µg/mL (≈ 3.97 µM) in the experiment on HepG2, “Not Active” in the experiment with MCF7 (mcf7), “Not Active” in the experiment with HCT-116 (hct-116) and “Not Active” in the experiment with HeLa (hela). The inhibition at 50 µg/mL in experiment [8] was determined as 100%. For the same compound, the inhibition at 25 µg/mL in experiment [10] came to 95%.

With `O=c1n(-c2ccc(Cl)cc2)c2nc3ccccc3nc2n1-c1ccc(Cl)c(Cl)c1`, the inhibition at 100 µg/mL in experiment [4] came to 95%. Further, the IC50 in the experiment on HepG2 is 7.11 µg/mL (≈ 16.1 µM); in the experiment on MCF7 (mcf7), “Not Active”; with HCT-116 (hct-116), “Not Active”; in the experiment with U-251 (u-251), “Not Active”; in the experiment with HeLa (setting [18]), 7.38 µg/mL (≈ 16.7 µM). In addition, in [8], the inhibition at 50 µg/mL came to 70%. In [10], the inhibition at 25 µg/mL is 30%.

`CC1OC(=N)C(=S)N1c1ccc(Cl)c(Cl)c1` (configuration not stated): the zone of inhibition at 5000 µg/mL in the experiment with Candida albicans [1] came to 39 mm; with Bacillus subtilis [6], 33 mm; in the experiment on Aspergillus niger [9], 20 mm; with Pseudomonas aeruginosa [11], 41 mm. Also, the zone of inhibition at 1000 µg/mL in the experiment on Bacillus subtilis [2] came to 20 mm; in the experiment on Pseudomonas aeruginosa [13], 15 mm; in the experiment with Candida albicans [12], 21 mm. Also, the zone of inhibition at 2500 µg/mL with Candida albicans [3] stood at 33 mm; in the experiment on Bacillus subtilis [5], 27 mm; in the experiment with Pseudomonas aeruginosa [7] it was 29 mm; in the experiment with Aspergillus niger [17], 11 mm.
